We go through five compounds from ChEMBL document CHEMBL2016497, “Analogs of the RSK inhibitor SL0101: optimization of in vitro biological stability” (Bioorg Med Chem Lett, 2012).

In data set [1] the test system is MCF7. The data set is described as follows: Antiproliferative activity against human MCF7 cells after 48 hrs by CellTiter-GloTM assay. Conditions: MCF7, 48 h. Type of data set: functional, cell-based. Background: In ATP-based viability assays light output follows the ATP content of the culture.
The subject of data set [2] is MCF7. As to the kind of experiment: Antiproliferative activity against human MCF7 cells at 100 uM after 48 hrs by CellTiter-GloTM assay. Type of data set: functional, cell-based. An outline of the steps: (§1)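 Stability time course: MCF7 cells given inhibitor (100μM) at plating (time 0); percentage of growth measured at set time points versus vehicle. n=3 in quadruplicate.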

The subject of data set [3] is MCF7. As to the kind of experiment: Antiproliferative activity against human MCF7 cells at 100 uM after 144 hrs by CellTiter-GloTM assay. The format is functional, cell-based. The method in brief: as §1
Data set [4] deals with MCF7. As to the kind of experiment: Down regulation of cyclin D1 level in human MCF7 cells at 100 uM at 48 hrs by immunoblotting analysis relative to control. The format is functional, cell-based. The method in brief: (§2)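 MCF7 cells treated at 100 μM; at each time point cells were lysed and lysates immunoblotted for cyclin D1 versus control, each compound analyzed on a single membrane.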

In a further data set the test system is MCF-10A. As to the kind of experiment: Antiproliferative activity against human MCF10A cells at 50 uM after 48 hrs by CellTiter-GloTM assay. The format is cell-based. The method in brief:
(§3)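 MCF-10A and MCF7 cells exposed to inhibitor at 50 μM; growth compared with vehicle. n=3 in quadruplicate.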

Data set [5] deals with MCF7. As to the kind of experiment: Antiproliferative activity against human MCF7 cells at 50 uM after 48 hrs by CellTiter-GloTM assay. The format is functional, cell-based. The method in brief:
as §3

The test system of data set [6] is MCF7. As to the kind of experiment: Antiproliferative activity against human MCF7 cells at 100 uM after 96 hrs by CellTiter-GloTM assay. Type of data set: functional, cell-based. The method in brief:
as §1

The subject of data set [7] is MCF7. The data set is described as follows: Down regulation of cyclin D1 level in human MCF7 cells at 100 uM at 96 hrs by immunoblotting analysis relative to control. The format is functional, cell-based. An outline of the steps: as §2
Data set [8] in a line: Solubility of the compound. Type of data set: physicochemical.
Data set [9] addresses Ribosomal protein S6 kinase alpha-3 (Homo sapiens, UniProt P51812). The data set is described as follows: Inhibition of His-tagged RSK2 expressed in Sf9 cells using ERalpha-Ser167 RLASTND as substrate after 120 mins by chemiluminescence assay.

As a reminder, the IC50 is the concentration needed to halve the response being measured. A higher IC50 goes with weaker potency.

The source made the active and inactive calls. No cut-off for these calls is given here.

Chain of Ribosomal protein S6 kinase alpha-3 (P51812 whole entry): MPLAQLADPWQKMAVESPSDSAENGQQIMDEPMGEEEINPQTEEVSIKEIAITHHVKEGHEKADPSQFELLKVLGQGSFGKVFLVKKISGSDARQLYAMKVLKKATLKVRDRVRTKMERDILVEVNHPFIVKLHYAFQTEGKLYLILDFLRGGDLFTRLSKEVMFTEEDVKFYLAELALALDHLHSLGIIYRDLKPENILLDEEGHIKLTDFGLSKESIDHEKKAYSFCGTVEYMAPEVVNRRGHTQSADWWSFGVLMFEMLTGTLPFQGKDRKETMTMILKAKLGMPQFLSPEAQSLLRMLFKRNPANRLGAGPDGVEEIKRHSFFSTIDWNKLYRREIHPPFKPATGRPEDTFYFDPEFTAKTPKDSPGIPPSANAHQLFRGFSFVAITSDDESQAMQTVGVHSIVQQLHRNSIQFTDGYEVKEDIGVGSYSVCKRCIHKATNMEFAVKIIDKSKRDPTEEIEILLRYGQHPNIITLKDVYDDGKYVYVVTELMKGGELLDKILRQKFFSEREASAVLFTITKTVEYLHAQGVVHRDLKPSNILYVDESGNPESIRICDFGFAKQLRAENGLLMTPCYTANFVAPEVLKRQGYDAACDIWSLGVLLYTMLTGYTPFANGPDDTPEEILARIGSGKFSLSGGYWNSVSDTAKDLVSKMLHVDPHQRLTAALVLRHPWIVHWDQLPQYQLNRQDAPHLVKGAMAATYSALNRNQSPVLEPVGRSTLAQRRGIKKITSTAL

In the case of `CC(=O)O[C@@H]1[C@@H](OC(C)=O)[C@@H](O)[C@H](Oc2c(-c3ccc(O)cc3)oc3cc(O)cc(O)c3c2=O)O[C@H]1C`, the IC50 in the data set with MCF7 [1] was 45.6 µM. Further, the result in the data set with MCF7 [2], in the data set on MCF7 [4] and with MCF7 [5] was Active. Further, the outcome in the data set with MCF7 [3], in the data set with MCF7 [6] and in the data set with MCF7 [7] was inactive. Also, the Activity result in the data set on MCF-10A is listed as “Non-toxic”.

In the case of `C[C@@H]1O[C@@H](Oc2c(-c3ccc(O)cc3)oc3cc(O)cc(O)c3c2=O)[C@H](O)[C@H](OC(=O)N2CCCC2)[C@H]1OC(=O)N1CCCC1`, in data set [8], the solubility result was “Insoluble”.

For the compound `C[C@@H]1O[C@@H](Oc2c(-c3ccc(O)cc3)oc3cc(O)cc(O)c3c2=O)[C@H](O)[C@H](OC(=O)N2CCOCC2)[C@H]1OC(=O)N1CCOCC1`, in [8], the solubility result is given as “soluble”.

Consider `C[C@@H]1O[C@@H](Oc2c(-c3ccc(O)cc3)oc3cc(O)cc(O)c3c2=O)[C@H](O)[C@H](OC(=O)N(C)C)[C@H]1OC(=O)N(C)C`, for which the solubility result in [8] is “Insoluble”.

As for `CC(=O)CO[C@@H]1[C@@H](OCC(C)=O)[C@@H](O)[C@H](Oc2c(-c3ccc(O)cc3)oc3cc(O)cc(O)c3c2=O)O[C@H]1C`, the IC50 in [9] is 0.252 µM; in the data set on MCF7 [1], 34.1 µM. The result with MCF7 [2], in the data set with MCF7 [3] and in the data set with MCF7 [6] was inactive.
